Measurements published in ChEMBL document CHEMBL1671867, “Novel polymyxin derivatives carrying only three positive charges are effective antibacterial agents” (Antimicrob Agents Chemother, 2008).
Values after ≈ are worked out from the molar mass of the structure shown.

Key:
Enterobacter cloacae [1] = test: Antibacterial activity against Enterobacter cloacae CCUG52947 by Etest method in presence of 4 ug/ml NAB7067; assay type: functional
Klebsiella oxytoca [2] = test: Antibacterial activity against Klebsiella oxytoca ATCC 13182 by Etest method in presence of 4 ug/ml NAB7065; assay type: functional
Escherichia coli [3] = test: Antibacterial activity against Escherichia coli IH3080 by Etest method in presence of 1 ug/ml NAB7061; assay type: functional
Escherichia coli [4] = test: Antibacterial activity against 5 x 10^5 CFU/ml Escherichia coli ATCC […] by Etest method by Etest in presence of 4 ug/ml NAB7061; assay type: functional
Outline: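 Antibiotic MICs were read from E-strips on Mueller-Hinton agar containing the peptide at 1 to 16 μg/ml in twofold steps, or at a single 4 μg/ml, and on agar without peptide. The inoculum was prepared per the strip maker's instructions and matched CLSI M2-A9. Values come from two independent determinations.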

Escherichia coli [5] = test: microbe, parasite or virus in culture; details: ATCC 25992
Enterobacter cloacae [6] = test: Antibacterial activity against Enterobacter cloacae ATCC 23355 by Etest method; assay type: functional
Outline: (§1)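 E-strip MIC on Mueller-Hinton agar without added peptide; inoculum per manufacturer, matching CLSI M2-A9.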

Escherichia coli [7] = test: Antibacterial activity against Escherichia coli ATCC […] by Etest method in presence of 1 ug/ml NAB7061; assay type: functional
Escherichia coli [8] = test: Antibacterial activity against 5 x 10^5 CFU/ml Escherichia coli ATCC […] by Etest method by Etest in presence of 2 ug/ml NAB7061; assay type: functional
Escherichia coli [9] = test: Antibacterial activity against 5 x 10^5 CFU/ml Escherichia coli ATCC […] by Etest method by Etest in presence of 8 ug/ml NAB7061; assay type: functional
Acinetobacter baumannii [10] = test: Antibacterial activity against Acinetobacter baumannii by Etest method in presence of 4 ug/ml NAB7071; assay type: functional
Pseudomonas aeruginosa [11] = test: Antibacterial activity against Pseudomonas aeruginosa ATCC 27853by Etest method in presence of 1 ug/ml NAB739; assay type: functional
Outline: (§2)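 MICs of the antibiotic taken from E-strips on Mueller-Hinton agar, run both with and without peptide. […] Inoculum was prepared per the strip manufacturer, matching CLSI M2-A9.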

Acinetobacter baumannii [12] = test: Antibacterial activity against Acinetobacter baumannii ATCC 19606 by Etest method in presence of 4 ug/ml NAB7070; assay type: functional
Pseudomonas aeruginosa [13] = test: Antibacterial activity against Pseudomonas aeruginosa ATCC 27853by Etest method in presence of 0.5 ug/ml NAB739; assay type: functional; outline: as §2
Escherichia coli [14] = test: Antibacterial activity against Escherichia coli IH3080 by Etest method in presence of 2 ug/ml NAB7062; assay type: functional
Acinetobacter baumannii [15] = test: Antibacterial activity against Acinetobacter baumannii F264 by Etest method in presence of 1 ug/ml NAB739; assay type: functional
Klebsiella pneumoniae [16] = test: Antibacterial activity against Klebsiella pneumoniae ATCC 13883 by Etest method in presence of NAB7061; assay type: functional; outline: as §2
Escherichia coli [17] = test: Antibacterial activity against Escherichia coli IH3080 by Etest method in presence of NAB7061; assay type: functional
Escherichia coli [18] = test: microbe, parasite or virus in culture; details: ATCC 25992; remark: listed apart in the source
Escherichia coli [19] = test: Antibacterial activity against 5 x 10^5 CFU/ml Escherichia coli ATCC […] by Etest method in presence of […] NAB739; assay type: functional
Escherichia coli [20] = test: microbe, parasite or virus in culture; details: ATCC 25992; remark: listed apart in the source
Klebsiella oxytoca [21] = test: Antibacterial activity against Klebsiella oxytoca CCUG51683 by Etest method in presence of 4 ug/ml NAB7066; assay type: functional
Escherichia coli [22] = test: Antibacterial activity against Escherichia coli IH3080 by Etest method in presence of 4 ug/ml NAB7064; assay type: functional
Escherichia coli [23] = test: Antibacterial activity against Escherichia coli ATCC 25992 by Etest method; assay type: functional; outline: as §1
Enterobacter cloacae [24] = test: Antibacterial activity against Enterobacter cloacae by Etest method in presence of 4 ug/ml NAB7068; assay type: functional
Escherichia coli [25] = test: Antibacterial activity against Escherichia coli IH3080 by Etest method; assay type: functional; outline: as §1
Acinetobacter baumannii [26] = test: Antibacterial activity against Acinetobacter baumannii F264 by Etest method; assay type: functional; outline: as §1
Pseudomonas aeruginosa [27] = test: Antibacterial activity against Pseudomonas aeruginosa ATCC 27853by Etest method in presence of 2 ug/ml NAB739; assay type: functional
Escherichia coli [28] = test: Antibacterial activity against Escherichia coli ATCC 25992 in presence of NAB7061; assay type: functional
Klebsiella pneumoniae [29] = test: Antibacterial activity against Klebsiella pneumoniae ATCC 13883 by Etest method; assay type: functional; outline: as §2
Acinetobacter baumannii [30] = test: Antibacterial activity against Acinetobacter baumannii ATCC 19606 by Etest method in presence of 0.5 ug/ml NAB739; assay type: functional
Acinetobacter baumannii [31] = test: Antibacterial activity against Acinetobacter baumannii F264 by Etest method in presence of […] NAB739; assay type: functional
Klebsiella pneumoniae [32] = test: Antibacterial activity against Klebsiella pneumoniae by Etest method in presence of 4 ug/ml NAB7064; assay type: functional
Acinetobacter baumannii [33] = test: Antibacterial activity against Acinetobacter baumannii ATCC 19606 by Etest method in presence of NAB739; assay type: functional
Escherichia coli [34] = test: Antibacterial activity against Escherichia coli by Etest method in presence of 4 ug/ml NAB7061; assay type: functional
Enterobacter cloacae [35] = test: Antibacterial activity against Enterobacter cloacae ATCC 23355 […] by Etest method in presence of 4 ug/ml NAB7064; assay type: functional
Acinetobacter baumannii [36] = test: Antibacterial activity against Acinetobacter baumannii ATCC 19606 by Etest method; assay type: functional
Escherichia coli [37] = test: Antibacterial activity against 5 x 10^5 CFU/ml Escherichia coli ATCC […] by Etest method by Etest in presence of 1 ug/ml NAB7061; assay type: functional
Acinetobacter baumannii [38] = test: Antibacterial activity against Acinetobacter baumannii ATCC 19606 by Etest method in presence of 1 ug/ml NAB739; assay type: functional
Klebsiella pneumoniae [39] = test: Antibacterial activity against Klebsiella pneumoniae CCUG45421 by Etest method in presence of 4 ug/ml NAB7063; assay type: functional
Escherichia coli [40] = test: Antibacterial activity against Escherichia coli ATCC […] by Etest method in presence of 4 ug/ml NAB7064; assay type: functional
Escherichia coli [41] = test: microbe, parasite or virus in culture; details: ATCC 25992; remark: listed apart in the source
Escherichia coli [42] = test: Antibacterial activity against Escherichia coli NCTC13353 by Etest method in presence of 4 ug/ml NAB7062; assay type: functional
Pseudomonas aeruginosa [43] = test: Antibacterial activity against Pseudomonas aeruginosa ATCC 27853by Etest method; assay type: functional; outline: as §2
Escherichia coli [44] = test: Antibacterial activity against 5 x 10^5 CFU/ml Escherichia coli ATCC 25992 in presence of 2 ug/ml NAB7061 by Checkerboard method; assay type: functional
Proteus mirabilis = test: Antibacterial activity against Proteus mirabilis ATCC 29906 by Etest method in presence of 4 ug/ml NAB7073; assay type: functional

CO[C@H]1/C=C/O[C@@]2(C)Oc3c(C)c(O)c4c(O)c(c(/C=N/N5CCN(C)CC5)c(O)c4c3C2=O)NC(=O)/C(C)=C\C=C\[C@H](C)[C@H](O)[C@@H](C)[C@@H](O)[C@@H](C)[C@H](OC(C)=O)[C@@H]1C [RIFAMPIN]
MIC (Enterobacter cloacae [1]): 0.032 µg/mL | MIC (Klebsiella oxytoca [2]): 0.032 µg/mL | MIC (Escherichia coli [3]): 0.25 µg/mL | MIC (Escherichia coli [4]): 0.016 µg/mL | MIC (Escherichia coli [5]): 8 µg/mL (≈ 9.72 µM) | MIC (Enterobacter cloacae [6]): 12 µg/mL (≈ 14.6 µM) | MIC (Escherichia coli [7]): 0.19 µg/mL | MIC (Escherichia coli [8]): 0.064 µg/mL | MIC (Escherichia coli [9]): 0.006 µg/mL | MIC (Acinetobacter baumannii [10]): 0.032 µg/mL | MIC (Pseudomonas aeruginosa [11]): 16 µg/mL | MIC (Acinetobacter baumannii [12]): 0.094 µg/mL | MIC (Pseudomonas aeruginosa [13]): 32 µg/mL | MIC (Escherichia coli [14]): 0.19 µg/mL | MIC (Acinetobacter baumannii [15]): 0.016 µg/mL | MIC (Klebsiella pneumoniae [16]): ≤ 0.073 µg/mL | MIC (Escherichia coli [17]): ≤ 0.055 µg/mL | MIC (Escherichia coli [18]): 8 µg/mL (≈ 9.72 µM) | MIC (Escherichia coli [19]): 12 µg/mL | MIC (Escherichia coli [20]): 8 µg/mL (≈ 9.72 µM) | MIC (Klebsiella oxytoca [21]): 0.012 µg/mL | MIC (Escherichia coli [22]): 0.023 µg/mL | MIC (Escherichia coli [23]): 8 µg/mL (≈ 9.72 µM) | MIC (Enterobacter cloacae [24]): 0.016 µg/mL | MIC (Escherichia coli [25]): 8 µg/mL (≈ 9.72 µM) | MIC (Acinetobacter baumannii [26]): 12 µg/mL (≈ 14.6 µM) | MIC (Pseudomonas aeruginosa [27]): 4 µg/mL | fractional inhibitory concentration index (FICI) (Escherichia coli [28]): <=0.128 | MIC (Klebsiella pneumoniae [29]): > 16 µg/mL | MIC (Acinetobacter baumannii [30]): 0.047 µg/mL | MIC (Acinetobacter baumannii [31]): 0.38 µg/mL | MIC (Klebsiella pneumoniae [32]): 0.19 µg/mL | fractional inhibitory concentration index (FICI) (Acinetobacter baumannii [33]): 0.126 | MIC (Escherichia coli [34]): 0.016 µg/mL | MIC (Enterobacter cloacae [35]): 0.008 µg/mL | MIC (Acinetobacter baumannii [36]): 4 µg/mL (≈ 4.86 µM) | MIC (Escherichia coli [37]): 0.19 µg/mL | MIC (Acinetobacter baumannii [38]): 0.006 µg/mL | MIC (Klebsiella pneumoniae [39]): 2 µg/mL | MIC (Escherichia coli [40]): 0.016 µg/mL | MIC (Escherichia coli [41]): 8 µg/mL (≈ 9.72 µM) | MIC (Escherichia coli [42]): 0.064 µg/mL | MIC (Pseudomonas aeruginosa [43]): 32 µg/mL (≈ 38.9 µM) | MIC (Escherichia coli [44]): 0.5 µg/mL | MIC (Proteus mirabilis): 1 µg/mL
